The record followed here is ChEMBL document CHEMBL1131473, “A novel class of orally active non-peptide bradykinin B2 receptor antagonists. 1. Construction of the basic framework” (J Med Chem, 1998).

Data set [1] is described as follows: Compound at a dose of 10 mg/kg was orally administered to rats and Area under curve was reported. The class given is ADME, organism-based. Also on record: dose 10 mg/kg, route oral. As to conditions: rat, in vivo, po. The method, boiled down:
(§1)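 Male Sprague-Dawley rats (3), starved overnight, given compound orally in 0.5% methocel (0.5 mL/100 g). Femoral-artery blood sampled at 0, 0.5, 1, 2, 4 and 6 h. Intravenous arm used a DMSO solution into the femoral vein, sampled 0 min–6 h. Plasma extracted with CHCl3, dried, reconstituted in MeOH and quantified by HPLC peak area against spiked time-0 plasma standards.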

The nature of data set [2]: Compound at a dose of 10 mg/kg was orally administered to rats and Half-life value was reported. It counts as ADME, organism-based. Also on record: dose 10 mg/kg, route oral. As to conditions: rat, in vivo, po. The method, boiled down: as §1
The target in a further data set is T1, B2 bradykinin receptor (Cavia porcellus, UniProt O70526).
T1 sequence (O70526 whole entry): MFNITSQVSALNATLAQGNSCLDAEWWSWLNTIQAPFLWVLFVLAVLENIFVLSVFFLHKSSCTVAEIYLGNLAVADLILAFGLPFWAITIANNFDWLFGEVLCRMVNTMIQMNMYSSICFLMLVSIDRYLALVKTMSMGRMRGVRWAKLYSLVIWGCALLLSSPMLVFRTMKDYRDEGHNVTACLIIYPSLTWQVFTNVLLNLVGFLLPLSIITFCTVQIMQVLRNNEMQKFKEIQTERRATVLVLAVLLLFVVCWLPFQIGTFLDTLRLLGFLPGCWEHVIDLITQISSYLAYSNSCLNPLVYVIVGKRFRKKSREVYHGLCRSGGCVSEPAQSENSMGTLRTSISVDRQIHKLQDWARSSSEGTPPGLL
The data set is described as follows: In vitro for inhibition of specific binding of [3H]BK (0.06 nM) to bradykinin receptor B2 in guinea pig ileum membrane preparations. The class given is cell membranes. The gist of the method: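 Ileal membranes from male Hartley guinea pigs, prepared in TES/1,10-phenanthroline pH 6.8 by 1000g then 100000g spins. Assay buffer held bacitracin, DTT, 1 μM captopril and 0.1% BSA. Membranes (0.2 mg protein/mL) incubated with [3H]BK (final 0.06 nM) and varying compound concentrations for 60 min at room temperature. Bound ligand filtered on GF/B and counted by scintillation; nonspecific binding taken with 1 μM unlabeled BK.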

Data set [3] in a line: Compound at a dose of 10 mg/kg was orally administered to rats and Bioavailability was reported. As to conditions: rat, in vivo, po, read-out: BA. The class given is ADME, organism-based. The gist of the method: as §1
Data set [4] is described as follows: Compound at a dose of 10 mg/kg was orally administered to rats and maximum plasma concentration was reported. As to conditions: rat, po. Also on record: dose 10 mg/kg, route oral. The class given is ADME, organism-based. The method, boiled down:
as §1

Another data set has as its system Cavia porcellus. The data set is described as follows: In vivo functional antagonistic activity against BK-induced bronchoconstriction in guinea pigs at an oral dose of 1 mg/kg. The method, boiled down: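 Male Hartley guinea pigs (470-750 g), fasted, anesthetized with pentobarbital (30 mg/kg ip), ventilated, given alcuronium iv and propranolol sc. BK (5 μg/kg iv) raised pulmonary insufflation pressure, measured by modified Konzett–Rössler. Compound in 0.5% methylcellulose, or vehicle, was given by oesophageal cannula. BK was repeated 30 min later. Response expressed as ΔPIP after drug over ΔPIP before drug ×100; Student's t-test vs control.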

For `CCCC(=O)NCC(=O)N(C)c1ccc(Cl)c(COc2cccn3c(Br)c(C)nc23)c1Cl`, in data set [1], the exposure (AUC) was found to be 11700 ng·h/mL. Besides, the half-life in data set [2] is 18 min. Also, the half-inhibitory concentration (IC50) at B2 bradykinin receptor came out at 8.9 nM. Further, the bioavailability in data set [3] stood at 90%. In addition, in data set [4], the peak level (Cmax) was 9970 ng/mL. In the data set with Cavia porcellus, the inhibition in vivo at 1 mg/kg was 52.7%.

`Cc1nc2c(OCc3c(Cl)ccc(N(C)C(=O)CNC(=O)CN(C)C)c3Cl)cccn2c1Br` returned an AUC in data set [1] of 940 ng·h/mL. For the same compound, in data set [2], the half-life is 18 min. In addition, the concentration for half-maximal inhibition (IC50) on B2 bradykinin receptor is 2.4 nM. Moreover, the bioavailability in data set [3] was found to be 32.8%. In data set [4], this compound showed a Cmax of 290 ng/mL. The same compound gave an inhibition in vivo at 1 mg/kg in the data set with Cavia porcellus of 72.4%.

Take `CCOC(=O)c1c(C)nc2c(OCc3c(Cl)cccc3Cl)cccn12`: the IC50 at B2 bradykinin receptor is above 100000 nM.

The compound `Cc1nc2c(OCc3c(Cl)ccc(N(C)S(C)(=O)=O)c3Cl)cccn2c1Br` had an IC50 on B2 bradykinin receptor of 2100 nM.

Take `C#CCOCc1c(C)nc2c(OCc3c(Cl)cccc3Cl)cccn12`: at B2 bradykinin receptor, the 50% inhibitory concentration (IC50) is 7600 nM.

The compound `Cc1nc2c(OCc3c(Cl)ccc(N(C)C(=O)CN)c3Cl)cccn2c1Br` registered an IC50 on B2 bradykinin receptor of 380 nM.

For the compound `COC(=O)N(C)c1ccc(Cl)c(COc2cccn3c(Br)c(C)nc23)c1Cl`, the IC50 at B2 bradykinin receptor came to 1400 nM.

At B2 bradykinin receptor, `Cc1nc2c(OCc3c(F)cccc3Cl)cccn2c1Br` came in with an IC50 of 1500 nM.

Take `Clc1cccc(Cl)c1COc1cccn2ccnc12`: the half-inhibitory concentration (IC50) at B2 bradykinin receptor was 31000 nM. This IC50 is about 21-fold higher than that of the compound before.

At B2 bradykinin receptor, `Cc1nc2c(OCc3c(Cl)cccc3Cl)cccn2c1CO` had an IC50 of 7500 nM.

In the case of `COCC(=O)N(C)c1ccc(Cl)c(COc2cccn3c(Br)c(C)nc23)c1Cl`, the concentration for half-maximal inhibition (IC50) at B2 bradykinin receptor stood at 580 nM.

For the compound `CC(=O)NC(C)C(=O)N(C)c1ccc(Cl)c(COc2cccn3c(Br)c(C)nc23)c1Cl` (stereo not drawn), the 50% inhibitory concentration (IC50) at B2 bradykinin receptor was determined as 770 nM.

Regarding `CC(=O)N(Cc1c(Cl)cccc1Cl)c1cccn2c(Br)c(C)nc12`, the half-maximal inhibitory concentration (IC50) on B2 bradykinin receptor is above 100000 nM.

Regarding `CC(=O)NCC(=O)N(C)c1ccc(Cl)c(COc2cccn3c(Br)c(C)nc23)c1Cl`, the IC50 at B2 bradykinin receptor stood at 16 nM. This lies in the double-digit nanomolar range.

For `Cc1nc2c(OCc3c(Cl)cccc3Cl)cccn2c1Br`, on B2 bradykinin receptor, the IC50 was 230 nM.

`Cc1nc2c(COc3c(Cl)cccc3Cl)cccn2c1Br` came in with an IC50 on B2 bradykinin receptor above 100000 nM.

In the case of `COc1ccc(Cl)c(COc2cccn3c(Br)c(C)nc23)c1Cl`, the IC50 at B2 bradykinin receptor worked out at 540 nM.

`CC(=O)Nc1ccc(Cl)c(COc2cccn3c(Br)c(C)nc23)c1Cl` came in with an IC50 at B2 bradykinin receptor of 1800 nM.

On B2 bradykinin receptor, `Cc1nc2c(C(=O)Nc3c(Cl)cccc3Cl)cccn2c1Br` showed a 50% inhibitory concentration (IC50) above 100000 nM.

`CCN(C(C)=O)c1ccc(Cl)c(COc2cccn3c(Br)c(C)nc23)c1Cl` gave an IC50 on B2 bradykinin receptor of 150 nM.

For `CCN(C)c1ccc(Cl)c(COc2cccn3c(Br)c(C)nc23)c1Cl`, the half-inhibitory concentration (IC50) at B2 bradykinin receptor worked out at 410 nM.

In the case of `CC(=O)OCC(=O)N(C)c1ccc(Cl)c(COc2cccn3c(Br)c(C)nc23)c1Cl`, the 50% inhibitory concentration (IC50) at B2 bradykinin receptor came to 500 nM.

`Cc1nc2c(OCc3c(Cl)ccc(Cl)c3Cl)cccn2c1Br` displayed a 50% inhibitory concentration (IC50) on B2 bradykinin receptor of 490 nM.

As for `CCC(=O)N(C)c1ccc(Cl)c(COc2cccn3c(Br)c(C)nc23)c1Cl`, at B2 bradykinin receptor, the IC50 came out at 72 nM.

For the compound `Cc1cn2cccc(OCc3c(Cl)cccc3Cl)c2n1`, the IC50 on B2 bradykinin receptor turned out to be 4500 nM. Against the preceding compound, the IC50 is about 62-fold higher.

On to `CC(=O)N(C)c1c(Cl)cc(Cl)c(COc2cccn3c(Br)c(C)nc23)c1Cl`, for which the IC50 at B2 bradykinin receptor was 420 nM.

On B2 bradykinin receptor, `Cc1nc2c(OCc3c(Cl)ccc([N+](=O)[O-])c3Cl)cccn2c1Br` registered an IC50 of 42 nM.

On B2 bradykinin receptor, `Cc1nc2c(OCc3c(Cl)cccc3Cl)cccn2c1Cl` had a half-maximal inhibitory concentration (IC50) of 200 nM.

`CCNC(=O)NCC(=O)N(C)c1ccc(Cl)c(COc2cccn3c(Br)c(C)nc23)c1Cl` gave an AUC in data set [1] of 58900 ng·h/mL. The half-life in data set [2] was 30 min. The compound further came in with an IC50 at B2 bradykinin receptor of 9 nM. Also, the bioavailability in data set [3] is 75%. The compound also returned a peak concentration (Cmax) in data set [4] of 52600 ng/mL. In the data set on Cavia porcellus, this compound had an inhibition in vivo at 1 mg/kg of 57.2%.

For `CCc1cn2cccc(OCc3c(Cl)cccc3Cl)c2n1`, at B2 bradykinin receptor, the 50% inhibitory concentration (IC50) amounted to 10000 nM.

On to `Cc1nc2c(C(=O)Oc3c(Cl)cccc3Cl)cccn2c1Br`, for which, on B2 bradykinin receptor, the IC50 was above 100000 nM.

Compound `Cc1nc2c(OCc3c(F)cccc3F)cccn2c1Cl` registered a half-inhibitory concentration (IC50) at B2 bradykinin receptor of 1800 nM.

As for `Cc1nc2c(OCc3c(Br)cccc3Br)cccn2c1Cl`, the concentration for half-maximal inhibition (IC50) at B2 bradykinin receptor is 1700 nM. This IC50 and that of the compound before are within 1.5-fold of each other.

On B2 bradykinin receptor, `CC(=O)N(C)CC(=O)N(C)c1ccc(Cl)c(COc2cccn3c(Br)c(C)nc23)c1Cl` yielded an IC50 of 1600 nM. This IC50 and that of the compound before are within 1.5-fold of each other.

At B2 bradykinin receptor, `Cc1nc2c(/C=C/c3c(Cl)cccc3Cl)cccn2c1Br` had a concentration for half-maximal inhibition (IC50) above 100000 nM.

The compound `Cc1nc2c(NCc3c(Cl)cccc3Cl)cccn2c1Cl` returned an IC50 on B2 bradykinin receptor of 1200 nM.

The compound `CC(=O)NCCC(=O)N(C)c1ccc(Cl)c(COc2cccn3c(Br)c(C)nc23)c1Cl` gave a concentration for half-maximal inhibition (IC50) at B2 bradykinin receptor of 810 nM. This IC50 and that of the compound before are within 1.5-fold of each other.

With `CNC(=O)N(C)c1ccc(Cl)c(COc2cccn3c(Br)c(C)nc23)c1Cl`, the IC50 at B2 bradykinin receptor was 350 nM.

Compound `CCn1c(C)cc(C#N)c1-c1ccc(COc2cc(C)nc3ccccc23)cc1` returned an IC50 at B2 bradykinin receptor of 31000 nM.

In turn, `CC(=O)N(C)c1ccc(Cl)c(COc2cccn3c(Br)c(C)nc23)c1Cl` came in with a 50% inhibitory concentration (IC50) at B2 bradykinin receptor of 54 nM.

The compound `Cc1nc2c(NC(=O)c3c(Cl)cccc3Cl)cccn2c1Cl` showed a half-maximal inhibitory concentration (IC50) on B2 bradykinin receptor above 100000 nM.

In the case of `FC(F)(F)c1cn2cccc(OCc3c(Cl)cccc3Cl)c2n1`, the IC50 at B2 bradykinin receptor was above 100000 nM.

At B2 bradykinin receptor, `Cc1nc2c(OCc3c(Cl)ccc(N)c3Cl)cccn2c1Br` came in with an IC50 of 1500 nM. That is a single-digit micromolar value.

As to `CCC(=O)NCC(=O)N(C)c1ccc(Cl)c(COc2cccn3c(Br)c(C)nc23)c1Cl`, the IC50 at B2 bradykinin receptor came out at 19 nM. Also, the inhibition in vivo at 1 mg/kg in the data set on Cavia porcellus is 48.4%.

For the compound `Cc1nc2c(OCc3c(Cl)ccc(N(C)C(=O)CNS(C)(=O)=O)c3Cl)cccn2c1Br`, the IC50 on B2 bradykinin receptor is 580 nM. 1 mg/kg produced 48.4% inhibition in vivo in the data set with Cavia porcellus.

Compound `CCCNC(=O)NCC(=O)N(C)c1ccc(Cl)c(COc2cccn3c(Br)c(C)nc23)c1Cl` gave an IC50 on B2 bradykinin receptor of 26 nM. The inhibition in vivo at 1 mg/kg in the data set on Cavia porcellus is 62.4%.

`CCCCC(=O)NCC(=O)N(C)c1ccc(Cl)c(COc2cccn3c(Br)c(C)nc23)c1Cl` came in with an IC50 on B2 bradykinin receptor of 7.8 nM. The inhibition in vivo at 1 mg/kg with Cavia porcellus worked out at 29.7%.

`CNC(=O)NCC(=O)N(C)c1ccc(Cl)c(COc2cccn3c(Br)c(C)nc23)c1Cl`: at B2 bradykinin receptor, the IC50 was found to be 46 nM. In the data set on Cavia porcellus, this compound gave an inhibition in vivo at 1 mg/kg of 41.5%.

Regarding `CC(=O)NCC(=O)N(C)c1ccc(Cl)c(COc2cccn3c(Br)c(C)nc23)c1Cl.Cl`, the AUC in data set [1] turned out to be 3150 ng·h/mL. The same compound showed a half-life in data set [2] of 25.2 min. The compound also had a half-inhibitory concentration (IC50) at B2 bradykinin receptor of 16 nM. The compound also displayed a Cmax in data set [4] of 3640 ng/mL. The same compound gave an inhibition in vivo at 1 mg/kg in the data set on Cavia porcellus of 62.3%.
